Source: PubChem (several laboratories)
In the library only some 2.1% were active in any assay of this set; here they are far more common.
LMPTP block = LMPTP (human) inhibition. recombinant LMPTP-A, OMFP fluorogenic substrate, fluorescence intensity. AID 651560. 0.22% of 360,000 active. P24666. inhibition, % at 20 µM;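 active means compounds that cut the enzyme signal by at least half of the control window in the single-dose screen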;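 further: plate controls were DMSO wells with enzyme plus substrate for no effect and substrate without enzyme for full effect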
Target sequence (P24666 whole entry, looked up): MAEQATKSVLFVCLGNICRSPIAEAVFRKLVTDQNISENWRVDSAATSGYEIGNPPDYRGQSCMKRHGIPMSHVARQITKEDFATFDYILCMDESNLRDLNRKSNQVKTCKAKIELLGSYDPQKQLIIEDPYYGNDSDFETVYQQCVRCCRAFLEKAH
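Test system: LMPTP-A, protein tyrosine phosphatase of low molecular weight; Input: 0.625 nM enzyme; Incubation: 50 min dark incubation at room temperature; Signal: endpoint fluorescence intensity from OMFP dephosphorylation; Read-out basis: % inhibition versus control wells.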
Scp-1 inhibitor = inhibitors of human Scp-1 phosphatase | inhibition, % at 20 µM | 0.88% of 340,000 active | AID 493091 | Recombinant Scp1, phosphopeptide, malachite green phosphate absorbance;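 active means inhibition above about 50% at 20 µM, limit read from the data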;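 further: plate controls were DMSO wells with enzyme for no effect and wells lacking enzyme for full effect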
Target sequence (Q9GZU7 76-261 limits assumed): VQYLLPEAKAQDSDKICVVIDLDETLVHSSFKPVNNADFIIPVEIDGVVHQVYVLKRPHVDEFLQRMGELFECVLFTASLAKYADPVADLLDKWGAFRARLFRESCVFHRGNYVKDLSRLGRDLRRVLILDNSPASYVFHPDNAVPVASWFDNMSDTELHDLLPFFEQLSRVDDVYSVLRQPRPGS
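Test system: SCP-1 phosphatase catalytic domain, residues 76-261; measured by: colorimetric phosphate reagent with accelerator and stabiliser, absorbance at 630 nm; timing: enzyme reaction 45 min at room temperature, colour 5 min, stabilisation 30 min; also added: Phosphorylated 17-residue peptide substrate; compound dosing: one concentration, 20 µM, with 1.0% DMSO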
STEP block = blocks human striatal-enriched tyrosine phosphatase; recombinant STEP, OMFP fluorogenic substrate, fluorescence; inhibition, % at 20 µM; P54829; 0.25% of 360,000 active; AID 588621;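 active means inhibition at 20 µM, scaled per plate between control wells, above about 37%, limit read from the data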;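 further: 0% = DMSO with enzyme and substrate and 100% = substrate only without enzyme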
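Material: STEP (striatal-enriched tyrosine phosphatase) enzyme, cell-free | Medium: 50 mM Bis-Tris pH 6.0 with 2.5 mM DTT and 0.005% Tween 20 | Read-out: Percent inhibition scaled to no-enzyme and uninhibited-enzyme controls, plate-pattern corrected | Signal: Fluorescence read at 480 nm ex / 540 nm em | Times: 20 min reaction, room temperature, in the dark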
SUMO1 PPI mod = modulators of human SUMO1-mediated protein-protein interactions; SUMO1 binding to a labelled peptide, TR-FRET, 1 h; inhibition, % at 20 µM; 0.33% of 360,000 active; AID 602429; in the data active means inhibition above about 37%
Target sequence (P63165 whole entry, looked up): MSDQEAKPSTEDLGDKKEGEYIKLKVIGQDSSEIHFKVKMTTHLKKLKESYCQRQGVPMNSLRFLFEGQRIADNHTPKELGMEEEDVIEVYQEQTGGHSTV
DNMT1 block = inhibitors of human DNMT1; P26358; DNMT1 molecular beacon, Hinp1I cleavage, fluorescence; inhibition (reported as % activation of signal), % at 10 µM; 0.83% of 360,000 active; AID 588458; in the data active means inhibition above about 50%
GRK2 aptamer HTS = human GRK2 inhibition via aptamer displacement. AID 488847. P25098. inhibition of aptamer binding, % at 10 µM. 0.59% of 330,000 active. bead flow cytometry, FAM-aptamer displacement from GRK2;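 active means inhibition of aptamer binding above 40%, roughly 3 SD of noise, on plates passing a quality check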;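 further: median bead fluorescence of bound FAM aptamer so fluorescent compounds give negative values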
GRK2 CP1 = human GRK2 inhibition confirmation, cherry pick 1 | 4% of 2,000 active | bead-bound GRK2, FAM-aptamer displacement, flow cytometry | AID 504451 | aptamer displacement, % at 10 µM | shares compounds with GRK2 aptamer HTS;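 active means aptamer displacement above 40%, near three times the noise of non-fluorescent compounds, on plates passing quality checks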;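 further: negative values mostly reflect intrinsic compound fluorescence rather than true enhancement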
Aptamer quench SP = counter-screen for GRK2 aptamer inhibitors: fluorescent aptamer quenchers; shares compounds with GRK2 aptamer HTS; Carboxyfluorescein RNA aptamer on beads, flow cytometry quenching; hits give low values; fluorescence response (% of DMSO), % at 10 µM; 2,000 tested, under 10 active; AID 504580;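 active means compounds that quench the bead-bound fluorescent RNA probe, cutting fluorescence to under half of the solvent control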;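 further: counterscreen run without GRK2 so only probe quenching by compound is measured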
* hit, by the source's call.

`CCC(CO)[n+]1c(C)cc(/C=C2\Sc3ccccc3N2Cc2ccccc2)cc1C` (centres undefined) gave LMPTP block 8, Scp-1 inhibitor -21, STEP block 0, SUMO1 PPI mod -17, DNMT1 block 13, GRK2 aptamer HTS 71*, GRK2 CP1 30 and Aptamer quench SP 138.
Screening NS(=O)(=O)c1ccc(CCNC(=O)c2ccccc2F)cc1 returned LMPTP block -1, Scp-1 inhibitor -7, STEP block 1, SUMO1 PPI mod 0, DNMT1 block 0 and GRK2 aptamer HTS 0.
`COc1ccc(N2CCN(C(=O)COC(=O)c3nc(Cl)ccc3Cl)CC2)cc1` gave LMPTP block -2, STEP block 1, SUMO1 PPI mod -5 and DNMT1 block 2.
COC(=O)c1ccc(N2CCc3ccccc32)c([N+](=O)[O-])c1 was read as LMPTP block 6, Scp-1 inhibitor -13, STEP block 4, SUMO1 PPI mod -47, DNMT1 block -1, GRK2 aptamer HTS 52*, GRK2 CP1 0 and Aptamer quench SP 97.
For CCCCOCCCNC(=O)C[C@@H]1C[C@@]2(C(=O)OCC)CCC=C2N(Cc2ccc3c(c2)OCO3)C1=O the results were LMPTP block 0 and SUMO1 PPI mod 2.
`Cc1cc(C(C)(C)C)cc(S(=O)(=O)NCCO)c1C` gave LMPTP block -3, Scp-1 inhibitor 0, STEP block 6, SUMO1 PPI mod -4, DNMT1 block -2, GRK2 aptamer HTS 99*, GRK2 CP1 -5 and Aptamer quench SP 100.
`Nc1cccn2c(-c3ccc(Cl)cc3)cnc12` gave LMPTP block 13, Scp-1 inhibitor 1, STEP block 13, SUMO1 PPI mod 3, DNMT1 block -15, GRK2 aptamer HTS 19, GRK2 CP1 -1 and Aptamer quench SP 99.
`Clc1ccc(CN=C2Nc3ccccc3CS2)cc1` gave LMPTP block 2, Scp-1 inhibitor -10, STEP block -2, SUMO1 PPI mod 0, DNMT1 block -4 and GRK2 aptamer HTS 2.
For Cc1nc2ccc(NC(=O)N3CCCCC3)cc2nc1C the results were LMPTP block 0, Scp-1 inhibitor -4, STEP block -4, SUMO1 PPI mod -3, DNMT1 block 3 and GRK2 aptamer HTS 3.
For O=C(Nc1cc(C(F)(F)F)ccc1N1CCCCC1)C1=COCCO1 the results were LMPTP block 5, STEP block 3, SUMO1 PPI mod 3 and DNMT1 block 16.
`COc1ccc(C(=O)NCC(c2ccco2)N2CCOCC2)cc1` (centres undefined) gave LMPTP block -1, STEP block -6, SUMO1 PPI mod 11 and DNMT1 block 2.
O=C(COC(=O)C1CC1)Nc1ncc(Cl)cc1Cl was read as LMPTP block 1, Scp-1 inhibitor 36, STEP block 1, SUMO1 PPI mod 18, DNMT1 block 16 and GRK2 aptamer HTS 9.
`CC(Sc1ccc(Cl)cc1)C(=O)NNC(=O)c1ccccc1O` (centres undefined) gave LMPTP block 2, Scp-1 inhibitor -13, STEP block -2, SUMO1 PPI mod 5, DNMT1 block 2 and GRK2 aptamer HTS 0.
Cc1ccccc1Oc1ccc2c(c1)[C@@H]1C[C@H]3[C@@H](C(=O)N1CC2)[C@H](C)ON3C was read as LMPTP block 0, Scp-1 inhibitor 8, STEP block 3, SUMO1 PPI mod 3 and DNMT1 block -5.
